One test deals with M21. In words: Antiproliferative activity against human M21 cells after 48 hrs by SRB assay. Type of test: functional. Particulars: M21, 48 h. In short, it runs like this: (§1)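 Cells were grown in high-glucose DMEM with 5% defined bovine calf serum and pre-incubated 24 h at 37 °C in 5% CO2. Drugs were freshly dissolved in DMSO, diluted in medium and added in serial dilutions, with DMSO kept below 0.5%, and incubated 48 h. Cells were fixed with cold TCA (10% final, 60 min at 4 °C), stained 15 min with 0.1% SRB in 1% acetic acid, and the dye solubilized in Tris base. Absorbance was read at 585 nm and growth inhibition % calculated against a control plate fixed on the treatment day.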
(In general: In SRB staining, fixed cells bind dye roughly in proportion to their protein.)

For the next test, the system named is HT-29. In words: Antiproliferative activity against human HT-29 cells after 48 hrs by SRB assay. Format: functional. Particulars: HT-29, 48 h. In short, it runs like this: as §1
For a further test, the system named is HT-1080. In words: Antiproliferative activity against human HT1080 cells after 48 hrs by SRB assay. The note with it: HT-1080, 48 h. Type of test: functional. In short, it runs like this:
as §1

Test [1] has as its system MCF7. In words: Antiproliferative activity against human MCF7 cells after 48 hrs by SRB assay. Format: functional. Particulars: MCF7, 48 h. A digest of the protocol: as §1
Test [2] in a line: Binding affinity to pGEM-9Zf(-) DNA assessed as effect on DNA migration at 40 uM by gel electrophoresis. A digest of the protocol:
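Human topo1 was then added and the mix held 2 h at 37 °C in the dark. The reaction was stopped with SDS and proteinase K (1 h, 45 °C). Products were run on 1% agarose with 0.1% SDS in TBE (16 h, 1.25 V/cm), stained with ethidium bromide, and re-run 2 h at 2 V/cm. Ethidium bromide served as the intercalation reference and camptothecin as the poison control.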

For test [3], the system named is MCF7. The test is described as follows: Cell cycle arrest in human MCF7 cells assessed as accumulation at G2/M phase at 6.6 uM after 24 hrs by flow cytometry. Format: functional, cell-based. A digest of the protocol:
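Exponentially growing MCF-7 cells were exposed to compound or DMSO control for 4, 24 or 48 h and analysed by flow cytometry with 488 nm argon laser excitation. Cell-cycle distribution was expressed as the treated/control ratio.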
A general note: Flow cytometry measures light scatter and fluorescence of single cells or particles in a stream.

The source made the active and inactive calls. The rule behind the calls is not given here.

The GI50 is the concentration at which growth is held to half of that of the control. A lower GI50 goes with more potent growth inhibition. For `O=C1CCCc2nc3ccc4nccn4c3cc21`, the GI50 with M21, in the test on HT-29, with HT-1080 and in the test on MCF7 [1] was > 100 µM in each case.

For the compound `c1cn2c(ccc3nc4c(cc32)CCCC4)n1`, the concentration for 50% growth inhibition (GI50) in the test on M21, in the test on HT-29, with HT-1080 and in the test with MCF7 [1] was > 100 µM throughout.

For `c1ccc2c(c1)CCc1nc3c(ccn4ccnc34)cc1-2`, the GI50 with M21 came to 64.8 µM; in the test on HT-29, 49.2 µM; in the test with HT-1080, 41.4 µM; in the test on MCF7 [1], 46.5 µM.

For the compound `Cc1cc2ccn3ccnc3c2nc1C`, the GI50 in the test on M21, in the test with HT-29, with HT-1080 and in the test on MCF7 [1] was > 100 µM in each case.

Turning to `c1ccc(-c2ccc3c(ccc4nccn43)n2)cc1`, the GI50 in the test with M21 came out at 70.1 µM; in the test on HT-29 it was 55.8 µM; with HT-1080 it was 43.3 µM; with MCF7 [1] it was 51.8 µM.

`c1ccc2c(c1)CCc1cc3ccn4ccnc4c3nc1-2`: the outcome (in test [2]; in the test with MCF7 [3]) was Active. Further, the GI50 was 8.1 µM in the test on M21, 7.2 µM in the test on HT-29, 13.4 µM in the test on HT-1080 and 6.6 µM in the test on MCF7 [1].

In the case of `CCOC(=O)C1CCc2nc3ccc4nccn4c3cc2C1` (stereo not drawn), the GI50 in the test on M21, with HT-29, in the test on HT-1080 and in the test on MCF7 [1] was > 100 µM in each case.

With `Cc1cc2c(ccc3nccn32)nc1C`, the GI50 with M21, with HT-29, with HT-1080 and with MCF7 [1] was > 100 µM in each case.

For `c1ccc(-c2ccc3ccn4ccnc4c3n2)cc1`, the GI50 in the test with M21 was 56.5 µM; in the test on HT-29, 48.4 µM; in the test with HT-1080, 57.7 µM; with MCF7 [1], 60.5 µM.

As for `Cc1ccc2c(ccc3nccn32)n1`, the GI50 with M21, in the test on HT-29, with HT-1080 and in the test on MCF7 [1] was > 100 µM each time.

In the case of `Cc1ccc2ccn3ccnc3c2n1`, the 50% growth inhibitory concentration (GI50) with M21, in the test with HT-29, in the test on HT-1080 and in the test with MCF7 [1] was > 100 µM throughout.

Consider `O=C1CCCc2nc3c(ccn4ccnc34)cc21`, for which the GI50 in the test on M21, in the test on HT-29, in the test with HT-1080 and in the test on MCF7 [1] was > 100 µM each time.

On to `COc1cc(NS(C)(=O)=O)ccc1Nc1c2ccccc2nc2ccccc12` [AMSACRINE], for which the GI50 is 49.6 µM with M21, 16.8 µM with HT-29, 1.6 µM with HT-1080 and 5.6 µM in the test with MCF7 [1].

Take `CCc1ccc2c(ccc3nccn32)n1`: the GI50 with M21, with HT-29, in the test with HT-1080 and in the test on MCF7 [1] was > 100 µM throughout.

Consider `c1ccc2cc3nc4c(ccn5ccnc45)cc3cc2c1`, for which the GI50 was determined as 25.2 µM in the test with M21, 18.3 µM in the test on HT-29, 20.7 µM in the test with HT-1080 and 21.5 µM in the test with MCF7 [1].

Take `c1ccc2c(c1)CCc1cc3c(ccc4nccn43)nc1-2`: the 50% growth inhibitory concentration (GI50) with M21 is 52 µM; with HT-29, 27.8 µM; in the test with HT-1080, 32.7 µM; in the test with MCF7 [1], 20.9 µM.

Take `CCOC(=O)C1CCc2nc3c(ccn4ccnc34)cc2C1` (stereo not drawn): the GI50 is 80.3 µM in the test with M21, 79.6 µM in the test with HT-29, 64.9 µM in the test on HT-1080 and 57.7 µM in the test with MCF7 [1].

With `c1cn2ccc3cc4c(nc3c2n1)CCCC4`, the GI50 in the test on M21, in the test on HT-29, in the test on HT-1080 and with MCF7 [1] was > 100 µM in each case.

Turning to `CCc1ccc2ccn3ccnc3c2n1`, the GI50 in the test with M21, in the test with HT-29, in the test on HT-1080 and in the test with MCF7 [1] was > 100 µM throughout.

Values taken from ChEMBL document CHEMBL1154478, “Novel imidazo[1,2-a]naphthyridinic systems (part 1): synthesis, antiproliferative and DNA-intercalating activities” (2008).
